# A selection: hits, their analogues and other compounds. The true share with any hit is near 1.4%.
# ATG4B inhibitor: ATG4B protease inhibitors, primary screen, biochemical, fluorescence, uHTS | ATG4B cleavage of LC3-PLA2, NBD-HPC fluorescence, 1 h | inhibition, % at 8.33 µM | 0.51% of 340,000 active | AID 504462, 2011; in the data active = inhibition above about 40%
# Target sequence (Q9Y4P1 whole entry, looked up): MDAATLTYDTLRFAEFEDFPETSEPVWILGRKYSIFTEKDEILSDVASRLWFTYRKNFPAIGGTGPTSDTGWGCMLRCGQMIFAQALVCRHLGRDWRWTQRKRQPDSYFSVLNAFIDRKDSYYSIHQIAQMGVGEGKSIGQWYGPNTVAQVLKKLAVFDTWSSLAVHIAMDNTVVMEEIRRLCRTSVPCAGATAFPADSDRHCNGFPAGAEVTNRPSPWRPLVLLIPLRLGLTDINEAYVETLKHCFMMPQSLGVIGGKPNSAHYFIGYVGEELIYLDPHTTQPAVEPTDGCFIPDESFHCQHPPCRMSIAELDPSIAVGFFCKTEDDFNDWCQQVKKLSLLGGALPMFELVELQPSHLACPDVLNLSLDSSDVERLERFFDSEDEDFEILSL
# Tb MetRS inh: T. brucei MetRS inhibitors, primary screen, biochemical, luminescence; methionyl-tRNA synthetase (Trypanosoma brucei brucei); AID 624268, 2012; inhibition, % at 11.9 µM; purified T. brucei MetRS, ATP depletion, Kinase-Glo luminescence; 0.4% of 360,000 active;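 active = inhibition above a per-plate cutoff of the control wells' mean inhibition plus 3 SD, cut at about 5.5% in these data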;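 note: 0% = DMSO wells median and 100% = median of wells with control inhibitor compound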
#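 Dosing: 11.9 µM compound single dose, 0.9% DMSO; Assay system: purified T. brucei MetRS enzyme; Measured by: Kinase-Glo luciferase luminescence reporting remaining unconsumed ATP; Schedule: 15 min plus 2 h at 25 °C.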
# UCH37 DUB inh: inhibitors of human UCH37 deubiquitinase, primary screen, biochemical, Ub-AMC cleavage, fluorescence. purified proteasome/UCH37. inhibition, % (no concentration beside the values). 0.33% of 330,000 active. AID 588478, 2011;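 active = mean inhibition over replicate wells above about 20%, limit read from the data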;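 note: 0% = compound-free wells with enzyme and 100% = wells lacking proteasome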
#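 Material: human UCH37 enzyme supplied as purified proteasome complex / Amount: 0.15 nM proteasome as dispensed / Buffer or medium: pH 7.4 Tris-HCl (50 mM) with ovalbumin, ATP-MgCl2, DTT / Times: preincubation 30 min, reaction 25 min, room temperature / Technique: AMC fluorescence from Ub-AMC cleavage, excitation 355 nm, emission 460 nm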
# Rin1-Abl PPI inh: inhibitors of Rin1-Abl protein binding, primary screen, biochemical, TR-FRET | 0.4% of 360,000 active | Tyrosine-protein kinase ABL1 (Homo sapiens) + Ras and Rab interactor 1 (Homo sapiens), … | inhibition, % at 7.35 µM | AID 588664, 2011; in the data active = inhibition above about 5%, passing the limit was not always enough
# ATG4B conf: ATG4B protease inhibitors, retest, confirmation, biochemical, fluorescence, single concentration; shares compounds with ATG4B inhibitor; ATG4B protease fluorescent substrate cleavage assay; inhibition, % at 8.33 µM; 92% of 320 active; AID 504757, 2011; in the data active = inhibition above about 39%
# PLA2 counter: PLA2 enzyme inhibition, counter-screen for ATG4B inhibitor project, biochemical, single concentration, uHTS hits; shares compounds with ATG4B inhibitor; inhibition, % at 8.33 µM; purified PLA2, NBD-C6-HPC fluorescence, 45 min; 66% of 1,600 active; in the data active = inhibition above about 50%
# Target sequence (P04054 whole entry, looked up): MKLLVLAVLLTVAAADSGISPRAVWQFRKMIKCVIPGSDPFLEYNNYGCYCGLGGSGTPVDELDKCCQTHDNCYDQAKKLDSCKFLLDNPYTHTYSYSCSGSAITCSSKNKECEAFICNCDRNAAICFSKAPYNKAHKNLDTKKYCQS
# * = called active by the depositor; · = no result given.
SMILES,ATG4B inhibitor,Tb MetRS inh,UCH37 DUB inh,Rin1-Abl PPI inh,PLA2 counter,others
COc1ccc(O)c(/C=N/NC(=S)Nc2cccc(S(=O)(=O)N(C)C)c2)c1,-18.1,-0.2,·,0.0,·,
C=CCCC(=O)N1CCCC(C(=O)c2cccc(OC)c2)C1 (stereo not given),9.2,-0.9,1.2,-2.4,·,
COc1ccc(NC(=O)CCOc2ccc(C)cc2)cc1S(=O)(=O)N1CCOCC1,-9.9,-0.1,2.0,3.2,·,
Cc1ccc2occ(/C=N/NC(=O)[C@@H](N)Cc3ccccc3)c(=O)c2c1,9.7,-0.4,·,0.5,·,
O=C(COc1nsnc1N1CCOCC1)Nc1ccc([N+](=O)[O-])cc1,-18.8,-0.4,5.4,-1.1,·,
Cc1ccc(S(=O)(=O)/C(C#N)=C/c2c(N3CCN(C)CC3)nc3c(C)cccn3c2=O)cc1,49.6*,-0.6,-0.4,-4.0,58.9*,
CCCc1cc(=O)[nH]c(SCC(=O)NC2CC2)n1,-1.7,0.1,0.3,4.2,·,
COCC(C)OC(=O)/C(C#N)=C\c1coc2ccc(C)cc2c1=O (stereo not given),61.8*,0.5,·,-3.1,49.0,
CC1CN=C(c2cccn2Cc2ccc(F)cc2Cl)O1 (stereo not given),42.8*,-0.2,1.7,-3.9,52.6*,
COc1ccc(Br)cc1CNC(=O)C1CCCN(c2nc3ccccc3o2)C1 (stereo not given),63.6*,0.0,-1.9,0.4,67.7*,
Cc1ccc(S(=O)(=O)Oc2ccc(/C=C3/C(=N)N4C(=NC3=O)SN=C4S(C)(=O)=O)cc2)cc1,54.4*,0.3,13.7,5.4,66.7*,
Cc1ccc(S(=O)(=O)/C(C#N)=C/c2c(N3CC(C)OC(C)C3)nc3c(C)cccn3c2=O)cc1 (stereo not given),43.7*,-1.1,3.4,-3.3,51.1*,
COc1ccc2c(c1OC)C(=O)N1c3ccccc3C(=O)N(c3ccccc3)C21 (stereo not given),48.1*,-0.4,0.5,-1.4,46.5,
Fc1ccc2nc(N3CCCC3)sc2c1,-4.8,-0.4,2.8,1.9,·,
CC(C)c1ccc(NC(=O)NCc2ccc(F)cc2)cc1,60.8*,-0.5,0.8,2.5,67.2*,
COc1ccc(C2CC(O)(c3ccccc3)Oc3c(C)ccc(C)c32)cc1 (stereo not given),56.5*,-0.5,1.0,3.1,65.0*,
CN(C)CCCOC(=O)N1c2ccccc2C=Cc2ccccc21,4.2,-0.4,0.7,0.0,·,
CC(C)(C)c1nc(SCC(=O)c2ccccc2)c2ccccc2n1,50.5*,-0.7,2.8,-0.4,31.8,ATG4B conf=69.7*
O=C(CN(CC1CCCO1)C(=O)CNS(=O)(=O)c1ccccc1)NCc1ccco1 (stereo not given),-8.0,-0.2,-2.6,0.7,·,
CCOC(=O)CSc1nc2ccccc2c(=O)n1CC1CCCC1,70.6*,-1.1,1.3,2.4,70.7*,
Cc1ccc(-c2cc(-c3ccccc3Cl)[nH]n2)c(O)c1,68.0*,-0.1,2.0,1.1,77.0*,
Cc1nc(Nc2ccc(Cl)cc2Cl)sc1C(=O)Nc1ccccc1,-7.0,-0.2,6.0,-2.8,·,
c1ccc(CNc2nc(-c3ccccc3)nc3ccccc23)cc1,8.4,-0.4,1.8,-1.4,·,
CC(C)CNC(=S)NNC(=O)c1ccc2c(c1)OCO2,-5.3,-0.7,0.2,5.3,·,
COc1ccc(NS(=O)(=O)c2cc([N+](=O)[O-])ccc2NN=Cc2ccccc2OCC(=O)O)cc1,-39.2,2.6,4.9,-3.3,·,
SMILES,ATG4B inhibitor,Tb MetRS inh,UCH37 DUB inh,Rin1-Abl PPI inh,PLA2 counter,others
CC1CCCN(C(=S)Nc2ccc(Nc3ccccc3)cc2)C1 (stereo not given),-6.7,-0.4,2.9,2.1,·,
O=C(CCCN1C(=O)/C(=C/c2ccccc2Cl)SC1=S)NNC(=O)c1ccccc1,50.4*,-0.6,4.2,-3.5,31.1,ATG4B conf=54.8*
CCOc1cc(Br)c(Br)c(C=Nc2ccc(NC(C)=O)cc2)c1O,66.2*,0.1,6.1,4.4,54.5*,
COc1ccccc1N1CCN(S(=O)(=O)c2ccc3nc(-c4ccccc4)[nH]c3c2)CC1,58.8*,1.1,2.3,-0.3,57.5*,
O=C(c1ccc(COc2ccccc2Br)cc1)N1CCCCCC1,43.8*,-1.1,6.5,-1.0,55.4*,
Cn1nccc1NC(=O)Nc1cccc(Br)c1,7.4,2.1,4.7,-1.2,·,
Cc1cccc(NC(=O)NCCCCc2ccccc2)c1,10.4,-0.2,1.0,3.1,·,
Nc1cccc(C(=O)OCC(=O)NC2CCCc3ccccc32)c1 (stereo not given),-1.5,1.3,-7.5,0.9,·,
O=C(N/N=C1\CC(c2ccccc2)Oc2ccccc21)c1ccc(O)cc1 (stereo not given),43.1*,0.1,·,-1.0,54.9*,
CCCn1c2c(c(O)c(C(=O)NCCCN(CC)CC)c1=O)CCCC2,6.1,-0.8,7.0,-0.6,·,
O=C(c1ccco1)N1CCN(Cc2nc3ccc([N+](=O)[O-])cc3c(=O)n2-c2ccccc2F)CC1,1.4,-1.7,2.6,2.3,·,
COc1ccccc1C(=O)COC(=O)Cn1c(C)csc1=O,-2.7,-0.2,3.5,-0.4,·,
CC1=CC(C)(C)N2C(=O)C3(NCCc4c3[nH]c3ccccc43)c3cc(C)cc1c32 (stereo not given),58.0*,-0.4,2.8,-1.1,69.4*,
O=C1CN(c2nc(-c3cccs3)nc3sc4c(c23)CCCC4)CCN1,75.8*,-1.4,-46.4,-2.4,87.1*,
Cc1c(Cl)cccc1Nc1ccccc1C(=O)O,43.7*,-1.3,2.4,1.6,43.8,ATG4B conf=56.7*
FC(F)(F)c1cccc(NC(=S)NCc2ccccc2)c1,59.4*,2.7,1.4,0.5,61.8*,
CCOC(=O)c1ccc(NC(=S)NCc2ccc(F)cc2)cc1,44.1*,0.5,2.2,0.5,55.8*,

# High-throughput results from PubChem.
